# A selection: hits, their analogues and other compounds. The true share with any hit is near 3.5%.
# MrgX1 antag – human MrgX1 receptor antagonism, primary screen. B-score at 10 µM. 310,000 tested, 1.3% active. Q96LB2. MRGX1-HEK293 calcium flux, Fluo-4, BAM8-22 antagonism; active compounds read low;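 active means calcium-response B-score plate-corrected more than 3 library SD below zero, starting fluorescence within 5 deviations, no agonist response on first addition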;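 further: peak minus trough fluorescence over baseline after final BAM8-22 challenge near maximal dose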
# Target sequence (Q96LB2 whole entry, looked up): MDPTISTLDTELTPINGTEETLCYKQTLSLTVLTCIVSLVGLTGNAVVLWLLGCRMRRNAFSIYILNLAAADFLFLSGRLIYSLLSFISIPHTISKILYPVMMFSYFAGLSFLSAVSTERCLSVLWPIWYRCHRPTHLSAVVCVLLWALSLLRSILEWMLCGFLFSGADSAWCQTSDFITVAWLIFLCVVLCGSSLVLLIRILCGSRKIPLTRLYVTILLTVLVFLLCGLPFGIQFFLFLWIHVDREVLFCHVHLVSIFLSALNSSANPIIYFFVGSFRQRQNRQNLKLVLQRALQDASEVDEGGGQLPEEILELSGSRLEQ
# RGS4 pot – potentiators or activators of RGS4 | B-score at 10 µM | 310,000 tested, 0.92% active | HEK293 M3R/inducible RGS4, carbachol calcium flux Fluo4; active compounds read low | AID 463111;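 active means B-score of the integrated calcium signal more than 4 SD below the library mean, with starting fluorescence not abnormally high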;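 further: negative B-score means reduced calcium response which marks RGS4 activation or potentiation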
#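 Assay system: HEK293 FlpIn-TREx cells, stable M3R, doxycycline-inducible RGS4 / Probe or stimulus: carbachol, ECmax concentration / Times: overnight RGS4 induction, 30 min dye load 37 °C, 20 min compound RT / Signal: kinetic calcium fluorescence imaging with Fluo4-AM dye, 2 µM / Measure: Agonist-evoked peak-minus-minimum fluorescence over baseline, integrated ratio, B score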
# MrgX1 PAM – human MrgX1 positive allosteric modulation, primary screen | B-score at 10 µM | MrgX1-HEK293, Fluo-4 calcium flux, FDSS; active compounds read high | 310,000 tested, 0.63% active;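 active means plate-corrected calcium response at least 3 library SD above typical, normal starting fluorescence, not activating the receptor alone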;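 further: compound read alongside a low EC10 to EC30 dose of BAM8-22 agonist; peak minus trough fluorescence over baseline measured at the second addition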
# MrgX1 agonist – agonists of human MrgX1 receptor | MrgX1-HEK293 cells, Fluo-4 calcium fluorescence, agonist mode; active compounds read high | B-score at 10 µM | 310,000 tested, 0.44% active;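 active means calcium response B-score plate-corrected fluorescence ratio at least 3 library SD, with starting fluorescence B-score inside 5 SD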
#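 Assay system: stable human MrgX1 HEK293 cell line. Quantity: 15,000 cells per well. Schedule: cells plated overnight, dye loaded 0.5 h 37 °C, 0.5 h room temperature. Detection: Fluo-4 NW calcium-flux fluorescence, kinetic read. Read-out basis: peak-minus-minimum fluorescence over baseline, converted to B scores. Control set: positive and negative control wells on each plate.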
# RGS4 block – human RGS4 inhibition; 310,000 tested, 0.45% active; B-score at 10 µM; HEK293 M3R/RGS4 inducible, Fluo-4 calcium flux; active compounds read high; triggered by carbachol at its EC20; P49798;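 active means B-score, a plate-corrected calcium signal, over three deviations above library mean, with baseline fluorescence within five deviations of library mean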;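 further: RGS4 expression induced by doxycycline in cells with stable M3 receptor; B-score is computed from the integrated fluorescence ratio over baseline after carbachol; higher B-score means a larger calcium signal and so more RGS4 inhibition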
# Target sequence (P49798 whole entry, looked up): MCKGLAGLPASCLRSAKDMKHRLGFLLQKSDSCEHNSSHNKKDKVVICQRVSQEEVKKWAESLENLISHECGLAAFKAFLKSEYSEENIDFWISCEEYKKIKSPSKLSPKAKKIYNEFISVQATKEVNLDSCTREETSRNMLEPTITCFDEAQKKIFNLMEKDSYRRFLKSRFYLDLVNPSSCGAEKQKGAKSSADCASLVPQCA
# MrgX1 ant reconf – human MrgX1 receptor antagonism, re-confirmation screen. MrgX1-HEK293, BAM8-22 calcium flux, Fluo-4; active compounds read low. remaining BAM8-22 calcium response % of control (active compounds read low), % at 10 µM. shares compounds with MrgX1 antag. 2,300 tested, 19% active. AID 602420;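 active means remaining agonist calcium response no higher than 100% minus 3 SD of agonist-only control wells, with starting fluorescence near control levels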;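 further: agonist BAM8-22 given at a near maximal EC90 to ECmax level; peak minus minimum fluorescence divided by baseline after agonist addition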
# HEK293 Ca flux – MrgX1 antagonist counter-screen hit in parental HEK293 cells; shares compounds with MrgX1 antag; Fluo-4 calcium fluorescence, FDSS; fluorescence ratio F(max-min)/F0 at 10 µM; 4,000 tested, 2% active; AID 624111;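 active means duplicate-averaged calcium fluorescence ratio at least three times the standard deviation of buffer wells, a nonspecific response in parental cells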
# HEK293 Ca counter – MrgX1 allosteric activator counter-screen hit in parental HEK293 cells; shares compounds with MrgX1 antag; parental HEK293 calcium flux, Fluo-4 fluorescence ratio; active compounds read high; fluorescence ratio F(max-min)/F0 at 10 µM; 4,000 tested, 0.4% active; AID 624114;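 active means calcium fluorescence ratio, averaged over duplicates, at least 3 SD of the buffer-well ratio, meaning a nonspecific response in receptor-free cells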;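 further: untransfected parental HEK293 lacking MrgX1 used as counterscreen for MrgX1 allosteric activators; fluorescence change taken during the second addition on a kinetic imager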
# HEK293 Ca cntr2 – counter-screen for MrgX1 activators: effect in parental HEK293 cells; shares compounds with MrgX1 antag; AID 624115; 4,000 tested, 8.7% active; fluorescence ratio F(max-min)/F0 at 10 µM; Fluo-4 calcium fluorescence (FDSS); active compounds read high;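 active means calcium fluorescence ratio at least three times the spread of buffer wells, meaning a non-specific response in parental cells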
# Hits are given with their value; i = inactive; nt = no result shown.
SMILES,MrgX1 antag,RGS4 pot,MrgX1 PAM,MrgX1 agonist,RGS4 block,MrgX1 ant reconf,HEK293 Ca flux,HEK293 Ca counter,HEK293 Ca cntr2
CCOC(=O)CSc1nnc(CNc2ccc(Cl)cc2)n1-c1ccccc1,i,i,i,i,i,nt,nt,nt,nt
Cc1ccc2nc(-c3ccncc3)c(NC3CCCC3)n2c1,i,i,i,i,i,nt,nt,nt,nt
CC(C)CN(CC(C)C)C(=S)NC1CCCCC1,i,i,i,i,i,nt,nt,nt,nt
CCc1ccc(NC(=O)CCC(=O)N2CCSc3ccccc32)cc1,-5.2,i,i,i,i,i,i,i,i
Cc1cc(NC(=O)CNC(=O)C2CCCCC2)no1,-5.3,nt,i,i,nt,i,i,i,i
CCc1ccccc1NC(=O)[C@@H]1CCC(=O)N1C1OC(=O)c2ccccc21 (stereo partly specified),-8.1,i,i,i,i,85%,i,i,i
Cc1nccc(-c2cccc(NC(=O)c3ccccc3Cl)c2)n1,i,i,i,i,i,nt,nt,nt,nt
CN1CCN(S(=O)(=O)c2cccc(C(=O)Nc3ccccc3N3CCCC3)c2)CC1,-4.6,i,i,i,i,i,i,i,i
CS(=O)(=O)c1ccc(Cl)c(NC(=O)CSC(=S)N2CCCC2)c1,i,i,i,i,i,nt,nt,nt,nt
O=C(CSc1nnc(C2COc3ccccc3O2)o1)N1CCCc2ccccc21 (stereo unspecified),-4.5,i,i,i,i,i,i,i,i
O=S(=O)(c1ccc(F)cc1)n1cnc2ccccc21,i,i,i,i,i,nt,nt,nt,nt
COc1ccc(CN=Cc2c(O)[nH]c3ccccc23)cc1,i,i,i,i,i,nt,nt,nt,nt
CCC(=O)C1CCCN(C(=O)CCc2nnc(C3(c4ccc(Cl)cc4)CCC3)o2)C1 (stereo unspecified),i,i,i,i,i,nt,nt,nt,nt
O=C(NC1CCCN(c2ccc(C(F)(F)F)cn2)C1)c1ccnc(Cl)c1 (stereo unspecified),-4.9,i,i,i,i,84%,i,i,i
Cc1cccc(C)c1NC(=O)NN=C1CCCCC1,i,i,i,i,i,nt,nt,nt,nt
O=C(c1ccccc1)c1ccc(CN2C(=O)c3ccccc3C2=O)o1,-5.16,i,i,i,i,i,i,i,i
CC(C)n1nccc1NC(=O)Nc1ccccc1,i,i,i,i,i,nt,nt,nt,nt
Cc1cc(C)n2c(=O)c3ccc(Cl)cc3nc2c1C#N,-5.8,i,i,i,i,i,i,i,i
Nc1ccc(-n2cnc3cc([N+](=O)[O-])ccc32)cc1,i,i,i,i,i,nt,nt,nt,nt
CCOc1ccc(S(=O)(=O)N2CCN=C2c2ccccc2)c(C)c1C,i,i,i,i,i,nt,nt,nt,nt
Cc1ccc(NC(=O)NC2CCCc3ccccc32)cc1 (stereo unspecified),-5.3,i,i,i,i,i,i,i,i
O=C(c1ccccc1)N1CCN(c2ncnc3sc4c(c23)CCC4)CC1,-5.1,i,i,i,i,i,i,i,i
COc1ccccc1C(=O)Nc1ccc2c(c1)CN(Cc1cnc(C)s1)CC2,i,i,i,i,i,nt,nt,nt,nt
COc1ccc(CCNC(=O)Cn2nnc3ccccc3c2=O)cc1,i,i,i,i,i,nt,nt,nt,nt
CN(C)S(=O)(=O)N(CC(=O)Nc1ccc(F)c(F)c1)c1ccccc1,-6.1,i,i,i,i,i,i,i,i
Cn1cc(S(=O)(=O)N2CCCC2)cc1C(=O)N1CCN(c2ccccc2)CC1,-7.7,i,i,i,i,84%,i,i,i
COc1ccc(OC)c(N2C(=O)CC(Cc3ccc(Cl)cc3)C2=O)c1 (stereo unspecified),-4.52,i,i,i,i,i,i,i,i
